From ChEMBL document CHEMBL4304739, “Discovery of 3-(Indol-5-yl)-indazole Derivatives as Novel Myeloid Differentiation Protein 2/Toll-like Receptor 4 Antagonists for Treatment of Acute Lung Injury” (J Med Chem, 2019)
Calls of active or inactive are those of the source. The rule behind the calls is not given here.

How the values were obtained:
[1] = molecular target: Casein kinase I isoform delta (Homo sapiens) (UniProt P48730); assay: Inhibition of wild-type human full length CSNK1D (M1 to K409 residues) expressed in bacterial expression system at 1 uM by Kinomescan method
Method in brief: (§1)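 KINOMEscan competition binding screen at 1 μM compound. Results reported as % of control = (test − positive control)/(DMSO negative control − positive control) × 100, where lower values mean stronger hits.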

[2] = molecular target: Mitogen-activated protein kinase 3 (Homo sapiens) (UniProt P27361); assay: Inhibition of wild-type human full length ERK1 (M1 to P379 residues) expressed in bacterial expression system at 1 uM by Kinomescan method; method in brief: as §1
[3] = molecular target: MAP kinase-activated protein kinase 2 (Homo sapiens) (UniProt P49137); assay: Inhibition of wild-type human partial length MAPKAPK2 (V48 to D345 residues) expressed in bacterial expression system at 1 uM by Kinomescan method
Method in brief: (§2)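 Binding-competition screen on the KINOMEscan platform, run by the provider, with the test compound at 1 μM. Readout is percent of control: (test signal − positive control signal)/(negative control signal − positive control signal) × 100. The DMSO negative control is set as 100% Ctrl and a control compound as 0% Ctrl. Lower values mean stronger hits.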

[4] = molecular target: Platelet-derived growth factor receptor beta (Homo sapiens) (UniProt P09619); assay: Inhibition of wild-type human partial length PDGFRB (V582 to Y1009 residues) expressed in bacterial expression system at 1 uM by Kinomescan method; method in brief: as §2
[5] = molecular target: MAP kinase-interacting serine/threonine-protein kinase 2 (Homo sapiens) (UniProt Q9HBH9); assay: Inhibition of wild-type human partial length MKNK2 (G63 to S388 residues) expressed in mammalian expression system at 1 uM by Kinomescan method; method in brief: as §2
[6] = molecular target: Serine/threonine-protein kinase pim-1 (Homo sapiens) (UniProt P11309); assay: Inhibition of wild-type human partial length PIM1 (A15 to K313 residues) expressed in bacterial expression system at 1 uM by Kinomescan method; method in brief: as §2
[7] = molecular target: Mitogen-activated protein kinase kinase kinase 9 (Homo sapiens) (UniProt P80192); assay: Inhibition of wild-type human partial length MLK1 (V88 to W426 residues) expressed in bacterial expression system at 1 uM by Kinomescan method; method in brief: as §2
[8] = molecular target: RAC-beta serine/threonine-protein kinase (Homo sapiens) (UniProt P31751); assay: Inhibition of wild-type human partial length AKT2 expressed in bacterial expression system at 1 uM by Kinomescan method; method in brief: as §1
[9] = molecular target: Cyclin-dependent kinase 19 (Homo sapiens) (UniProt Q9BWU1); assay: Inhibition of wild-type human partial length CDK11 (M1 to N360 residues) expressed in bacterial expression system at 1 uM by Kinomescan method; method in brief: as §2
[10] = test system: Mast/stem cell growth factor receptor Kit (Homo sapiens), P10721 [D816V]; assay: Inhibition of human partial length KIT D816V mutant (I571 to D952 residues) expressed in bacterial expression system at 1 uM by Kinomescan method
Method in brief: (§3)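 KINOMEscan competition binding panel (98 kinases) run by the provider, compound screened once at 1 μM. Read-out is percent of control: [(test signal − positive control signal)/(negative control signal − positive control signal)] × 100. DMSO negative control sets 100% Ctrl and a control compound sets 0% Ctrl; lower values mean stronger hits.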

[11] = molecular target: Cyclin-dependent kinase 9 (Homo sapiens) (UniProt P50750); assay: Inhibition of wild-type human full length CDK9 (M1 to F372 residues) expressed in bacterial expression system at 1 uM by Kinomescan method; method in brief: as §1
[12] = test system: Mus musculus; assay: Antiinflammatory activity in LPS-induced C57BL/6 mouse model of acute lung injury assessed as reduction in IL33 mRNA level at 10 mg/kg, iv pretreated for 15 mins followed by LPS stimulation and measured after 6 hrs by SYBR green staining-based qRT-PCR analysis; type: functional, organism-based
Method in brief: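 Total lung RNA extracted, with DNase I removal of residual DNA. Quantitative PCR with mouse gene primers; each gene normalized to β-actin. C57BL/6 mice given compound iv 15 min before intraperitoneal LPS (20 mg/kg) and killed at 6 h.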

[13] = molecular target: Cyclin-dependent kinase 2 (Homo sapiens) (UniProt P24941); assay: Inhibition of wild-type human full length CDK2 (M1 to L298 residues) expressed in bacterial expression system at 1 uM by Kinomescan method; method in brief: as §1
[14] = molecular target: Serine/threonine-protein kinase STK11 (Homo sapiens) (UniProt Q15831); assay: Inhibition of wild-type human full length LKB1 (M1 to Q433 residues) expressed in bacterial expression system at 1 uM by Kinomescan method; method in brief: as §1
[15] = molecular target: Mitogen-activated protein kinase 11 (Homo sapiens) (UniProt Q15759); assay: Inhibition of wild-type human full length p38-beta (M1 to Q364 residues) expressed in bacterial expression system at 1 uM by Kinomescan method; method in brief: as §1
[16] = molecular target: Casein kinase I isoform gamma-1 (Homo sapiens) (UniProt Q9HCP0); assay: Inhibition of wild-type human partial length CSNK1G1 (T15 to S353 residues) expressed in bacterial expression system at 1 uM by Kinomescan method; method in brief: as §2
[17] = molecular target: Epidermal growth factor receptor (Homo sapiens) (UniProt P00533); assay: Inhibition of wild-type human partial length EGFR (R669 to V1011 residues) expressed in bacterial expression system at 1 uM by Kinomescan method; method in brief: as §3
[18] = molecular target: Vascular endothelial growth factor receptor 2 (Homo sapiens) (UniProt P35968); assay: Inhibition of wild-type human partial length VEGFR2 (R787 to P1253 residues) expressed in mammalian expression system at 1 uM by Kinomescan method
Method in brief: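 Single-concentration screen at 1 μM on the KINOMEscan panel (98 kinases), run by the platform provider. Results are given as percent of control: % Ctrl = [(test signal − positive control signal)/(negative control signal − positive control signal)] × 100. DMSO serves as negative control (100% Ctrl) and a control compound as positive control (0% Ctrl). Lower values mean stronger binding hits.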

[19] = molecular target: Macrophage colony-stimulating factor 1 receptor (Homo sapiens) (UniProt P07333); assay: Inhibition of wild-type human partial length CSF1R (I564 to S939 residues) expressed in bacterial expression system at 1 uM by Kinomescan method; method in brief: as §2
[20] = molecular target: Mitogen-activated protein kinase kinase kinase 4 (Homo sapiens) (UniProt Q9Y6R4); assay: Inhibition of wild-type human partial length MAP3K4 (G1319 to E1608 residues) expressed in bacterial expression system at 1 uM by Kinomescan method; method in brief: as §2
[21] = molecular target: Serine/threonine-protein kinase PAK 2 (Homo sapiens) (UniProt Q13177); assay: Inhibition of wild-type human partial length PAK2 (P151 to R525 residues) expressed in bacterial expression system at 1 uM by Kinomescan method; method in brief: as §2
[22] = molecular target: Mast/stem cell growth factor receptor Kit (Homo sapiens) (UniProt P10721); assay: Inhibition of wild-type human partial length KIT (I571 to D952 residues) expressed in bacterial expression system at 1 uM by Kinomescan method; method in brief: as §3
[23] = molecular target: Serine/threonine-protein kinase B-raf (Homo sapiens) (UniProt P15056); assay: Inhibition of wild-type human partial length BRAF (S429 to E741 residues) expressed in mammalian expression system at 1 uM by Kinomescan method; method in brief: as §2

## O=C(Nc1ccc2[nH]nc(-c3ccc4[nH]ccc4c3)c2c1)c1c(Cl)cccc1Cl
[1]
  inhibition: inactive
[2]
  inhibition: inactive
[3]
  inhibition: inactive
[4]
  inhibition: inactive
[5]
  inhibition: inactive
[6]
  inhibition: inactive
[7]
  inhibition: inactive
[8]
  inhibition: inactive
[9]
  inhibition: inactive
[10]
  inhibition: inactive
[11]
  inhibition: inactive
[12]
  Activity: Active
[13]
  inhibition: inactive
[14]
  inhibition: inactive
[15]
  inhibition: inactive
[16]
  inhibition: inactive
[17]
  inhibition: inactive
[18]
  inhibition: inactive
[19]
  inhibition: inactive
[20]
  inhibition: inactive
[21]
  inhibition: inactive
[22]
  inhibition: inactive
[23]
  inhibition: inactive
